Source: ChEMBL document CHEMBL1130336, “Polyanion inhibitors of human immunodeficiency virus and other viruses. 6. Micelle-like anti-HIV polyanionic compounds based on a carbohydrate core” (J Med Chem, 1997)

Experiments:
CEM-4 [1] = experiment: Concentration required to reduce the viability of uninfected CEM-4 cells by 50%; assay type: functional; settings: Homo sapiens
Procedure, shortened: (§1)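 Cytotoxicity in uninfected CEM-4 or MT-4 cells, measured as inhibition of cell growth. The value is the concentration that lowers viability by 50%.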

CEM-4 [2] = experiment: Inhibitory concentration required to inhibit HIV-induced cytopathicity in CEM-4 cells by 50%; assay type: functional, cell-based; settings: Homo sapiens
Procedure, shortened: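 CEM-4 cells infected with HIV-1 (strain HTLV-III_B/LAI). The end point is 50% inhibition of HIV-induced cytopathicity.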

E6SM [3] = experiment: Concentration required to cause a microscopically detectable alteration of normal E6SM cell morphology; assay type: functional, cell-based; settings: Homo sapiens, read-out: IC50
Procedure, shortened: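 Minimum cytotoxic concentration, read microscopically as the level that causes a detectable alteration of normal cell morphology.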

E6SM [4] = experiment: Concentration required to reduce herpes simplex virus-1TK( B2006) inducted cytopathicity by 50% (E6SM cells); assay type: functional, cell-based; settings: Homo sapiens
Procedure, shortened: (§2)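 Virus was added in the presence of compound, and the cells were incubated until cytopathic effect was scored. The value is the concentration that reduces virus-induced CPE by 50%.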

E6SM [5] = experiment: Concentration required to reduce herpes simplex virus-1TK (F) inducted cytopathicity by 50% (E6SM cells); assay type: functional, cell-based; settings: Homo sapiens; procedure, shortened: as §2
E6SM [6] = experiment: Concentration required to reduce herpes simplex virus-1TK (KOS) inducted cytopathicity by 50% (E6SM cells); assay type: functional, cell-based; settings: Homo sapiens; procedure, shortened: as §2
E6SM [7] = experiment: Concentration required to reduce herpes simplex virus-1TK (McIntyre) inducted cytopathicity by 50% (E6SM cells); assay type: functional, cell-based; settings: Homo sapiens; procedure, shortened: as §2
E6SM [8] = experiment: Concentration required to reduce herpes simplex virus-1TK (VMW1837) inducted cytopathicity by 50% (E6SM cells); assay type: functional, cell-based; settings: Homo sapiens; procedure, shortened: as §2
E6SM [9] = experiment: Concentration required to reduce herpes simplex virus-2(196) inducted cytopathicity by 50% (E6SM cells); assay type: functional, cell-based; settings: Homo sapiens; procedure, shortened: as §2
E6SM [10] = experiment: Concentration required to reduce herpes simplex virus-2(G) inducted cytopathicity by 50% (E6SM cells); assay type: functional, cell-based; settings: Homo sapiens; procedure, shortened: as §2
Vaccinia virus = experiment: Concentration required to reduce vaccinia virus-inducted cytopathicity by 50% (E6SM cells); assay type: functional, organism-based, Orthopoxvirus vaccinia; settings: Orthopoxvirus vaccinia, E6SM
[11] = test system: Human immunodeficiency virus 1; experiment: Concentration required to inhibit by 50% human immunodeficiency virus-1 induced syncytium formation upon coculturing persistently HIV-infected HUT-78 cells with MOLT-4 cells; assay type: functional, organism-based; settings: Human immunodeficiency virus 1, MOLT-4
Procedure, shortened: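 MOLT-4 (clone 8) cells at 1 × 10^6 cells/mL, cocultured with an equal number of persistently infected HUT-78/HIV-1 or HUT-78/HIV-2 cells across a range of compound concentrations. Giant cells were counted under the microscope after 24 h of cocultivation. The value is the concentration giving 50% inhibition of syncytium formation.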

HEL [12] = experiment: Concentration required to inhibit HEL cell growth by 50%; assay type: functional, cell-based; settings: Homo sapiens
HEL [13] = experiment: Concentration required to reduce human cytomegalo virus(AD-169) inducted cytopathicity by 50% (HEL cells); assay type: functional, cell-based; procedure, shortened: as §2
HEL [14] = experiment: Concentration required to reduce human cytomegalo virus(Davis) inducted cytopathicity by 50% (HEL cells); assay type: functional, cell-based; procedure, shortened: as §2
HeLa [15] = experiment: Concentration required to cause a microscopically detectable alteration of normal Hela cell morphology; assay type: functional, cell-based; settings: Homo sapiens
HeLa [16] = experiment: Concentration required to reduce Coxsackie virus-inducted cytopathicity by 50% (HeLa cells); assay type: functional, cell-based; settings: Homo sapiens
HeLa [17] = experiment: Concentration required to reduce polio-1 virus-inducted cytopathicity by 50% (HeLa cells); assay type: functional, cell-based; settings: Homo sapiens
HeLa [18] = experiment: Concentration required to reduce vesicular stomatitis virus-inducted cytopathicity by 50% (HeLa cells); assay type: functional, cell-based; settings: Homo sapiens
MT4 [19] = experiment: Concentration required to reduce the viability of uninfected MT-4 cells by 50%; assay type: functional; settings: Homo sapiens; procedure, shortened: as §1
MT4 [20] = experiment: Concentration required to inhibit human immunodeficiency virus-2 induced cytopathicity in MT-4 cells by 50%; assay type: functional, cell-based
Procedure, shortened: (§3)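 MT-4 cells infected with HIV-1 (strain HTLV-III_B/LAI) or HIV-2 (strain LAV_ROD). The end point is 50% inhibition of virus-induced cytopathicity.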

Vero [21] = experiment: Concentration required to cause a microscopically detectable alteration of normal Vero cell morphology; assay type: functional, cell-based; settings: Chlorocebus sabaeus
Vero [22] = experiment: Concentration required to reduce Coxsackie virus-inducted cytopathicity by 50% (Vero cells); assay type: functional, cell-based; settings: Chlorocebus sabaeus
Vero [23] = experiment: Concentration required to reduce Junin virus-inducted cytopathicity by 50% (Vero cells); assay type: functional, cell-based; settings: Chlorocebus sabaeus
Vero [24] = experiment: Concentration required to reduce forest virus-inducted cytopathicity by 50% (Vero cells); assay type: functional, cell-based; settings: Chlorocebus sabaeus
Vero [25] = experiment: Concentration required to reduce Tacaribe virus-inducted cytopathicity by 50% (Vero cells); assay type: functional, cell-based; settings: Chlorocebus sabaeus
Vero [26] = experiment: Concentration required to reduce parainfluenza-3 virus-inducted cytopathicity by 50% (Vero cells); assay type: functional, cell-based; settings: Chlorocebus sabaeus
Vero [27] = experiment: Concentration required to reduce reovirus-1 inducted cytopathicity by 50% (Vero cells); assay type: functional, cell-based; settings: Chlorocebus sabaeus
Vero [28] = experiment: Concentration required to reduce sindbis virus-inducted cytopathicity by 50% (Vero cells); assay type: functional, cell-based; settings: Chlorocebus sabaeus
MT4 [29] = experiment: Concentration required to inhibit human immunodeficiency virus-1 induced cytopathicity in MT-4 cells by 50%; assay type: functional, cell-based; procedure, shortened: as §3
E6SM [30] = experiment: Concentration required to reduce herpes simplex virus-2(Lyons) inducted cytopathicity by 50% (E6SM cells); assay type: functional, cell-based; settings: Homo sapiens; procedure, shortened: as §2
[31] = test system: Human immunodeficiency virus 2; experiment: Concentration required to inhibit by 50% human immunodeficiency virus-2 induced syncytium formation upon coculturing persistently HIV-infected HUT-78 cells with MOLT-4 cells; settings: HUT-78, MOLT-4

Row | SMILES | CC50 (CEM-4 [1]) [µM] | IC50 (CEM-4 [2]) [µM] | minimum cytotoxic concentration (E6SM [3]) [µM] | IC50 (E6SM [4]) [µM] | IC50 (E6SM [5]) [µM] | IC50 (E6SM [6]) [µM] | IC50 (E6SM [7]) [µM] | IC50 (E6SM [8]) [µM] | IC50 (E6SM [9]) [µM] | IC50 (E6SM [10]) [µM] | IC50 (Vaccinia virus) [µM] | IC50 [11] [µM] | IC50 (HEL [12]) [µM] | IC50 (HeLa [15]) [µM] | IC50 (HeLa [16]) [µM] | IC50 (HeLa [17]) [µM] | IC50 (HeLa [18]) [µM] | CC50 (MT4 [19]) [µM] | IC50 (MT4 [20]) [µM] | IC50 (Vero [21]) [µM] | also measured
1 | CO[C@H]1O[C@H](COCCCSCC(=O)O)[C@@H](OCCCSCC(=O)O)[C@@H](OCCCSCC(=O)O)[C@H]1OCCCSCC(=O)O | > 370 | > 370 |  |  |  |  |  |  |  |  |  |  |  |  |  |  |  |  |  |  | 
2 | CO[C@H]1O[C@H](COCCCSC(CC(=O)O)C(=O)O)[C@@H](OCCCSC(CC(=O)O)C(=O)O)[C@@H](OCCCSC(CC(=O)O)C(=O)O)[C@H]1OCCCSC(CC(=O)O)C(=O)O (stereo partly drawn) | > 265 | 69 |  |  |  |  |  |  |  |  |  |  |  |  |  |  |  |  |  |  | 
3 | CO[C@H]1O[C@H](COCCCSCCC(=O)O)[C@@H](OCCCSCCC(=O)O)[C@@H](OCCCSCCC(=O)O)[C@H]1OCCCSCCC(=O)O | > 346 | > 346 |  |  |  |  |  |  |  |  |  |  |  |  |  |  |  |  |  |  | 
4 | O=S(=O)(O)CCSCCCOC[C@H]1O[C@@](COCCCSCCS(=O)(=O)O)(O[C@H]2O[C@H](COCCCSCCS(=O)(=O)O)[C@@H](OCCCSCCS(=O)(=O)O)[C@H](OCCCSCCS(=O)(=O)O)[C@H]2OCCCSCCS(=O)(=O)O)[C@@H](OCCCSCCS(=O)(=O)O)[C@@H]1OCCCSCCS(=O)(=O)O | > 50.6 | > 50.6 | > 203 | > 203 | > 101 | > 101 | > 101 | > 101 | > 101 | > 101 | > 101 | > 127 | > 25 | > 101 | > 51 | > 51 | > 51 | > 127 | > 127 | > 101 | IC50 (HEL [13]): > 25 µM; IC50 (HEL [14]): > 25 µM; IC50 (Vero [22]): > 101 µM; IC50 (Vero [23]): > 25 µM; IC50 (Vero [24]): > 101 µM; IC50 (Vero [25]): > 25 µM; IC50 (Vero [26]): > 101 µM; IC50 (Vero [27]): > 101 µM; IC50 (Vero [28]): > 101 µM; IC50 (MT4 [29]): > 127 µM; IC50 (E6SM [30]): > 101 µM; IC50 [31]: > 127 µM
5 | O=C(O)CCSCCCOC[C@H]1O[C@@](COCCCSCCC(=O)O)(O[C@H]2O[C@H](COCCCSCCC(=O)O)[C@@H](OCCCSCCC(=O)O)[C@H](OCCCSCCC(=O)O)[C@H]2OCCCSCCC(=O)O)[C@@H](OCCCSCCC(=O)O)[C@@H]1OCCCSCCC(=O)O | > 59.3 | > 59.3 | > 237 | > 237 | > 237 | > 237 | > 237 | > 237 | > 237 | > 237 | > 237 | > 148 | > 30 | > 119 | > 119 | > 119 | > 119 | > 148 | > 148 | > 119 | IC50 (Vero [22]): > 59 µM; IC50 (Vero [23]): > 12 µM; IC50 (Vero [24]): > 59 µM; IC50 (Vero [25]): > 12 µM; IC50 (Vero [26]): > 59 µM; IC50 (Vero [27]): > 59 µM; IC50 (Vero [28]): > 59 µM; IC50 (MT4 [29]): 29 µM; IC50 (E6SM [30]): > 119 µM; IC50 [31]: > 148 µM
